# Results published in ChEMBL document CHEMBL4330096, “Discovery of potent and selective 5-azaindazole inhibitors of leucine-rich repeat kinase 2 (LRRK2) - Part 1” (Bioorg Med Chem Lett, 2019).
# Experiments:
# [1] = target: AMP-activated protein kinase, AMPK (Homo sapiens) (UniProt P54646+O43741+P54619+Q9UGJ0+Q9Y478+Q13131+Q9UGI9); assay: Inhibition of AMPK (unknown origin) at 1 uM relative to control; assay type: protein-complex assay
# Method in brief: (§1)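 Single-point screen of each compound against a panel of 59 protein kinases, at 1 or 10 μM. The panel data are also summarised as a rescaled geometric mean selectivity score.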
# [2] = target: T1, Serine/threonine-protein kinase Chk1 (Homo sapiens) (UniProt O14757); assay: Inhibition of CHK1 (unknown origin) at 1 uM relative to control; method in brief: as §1
# T1 sequence (whole entry): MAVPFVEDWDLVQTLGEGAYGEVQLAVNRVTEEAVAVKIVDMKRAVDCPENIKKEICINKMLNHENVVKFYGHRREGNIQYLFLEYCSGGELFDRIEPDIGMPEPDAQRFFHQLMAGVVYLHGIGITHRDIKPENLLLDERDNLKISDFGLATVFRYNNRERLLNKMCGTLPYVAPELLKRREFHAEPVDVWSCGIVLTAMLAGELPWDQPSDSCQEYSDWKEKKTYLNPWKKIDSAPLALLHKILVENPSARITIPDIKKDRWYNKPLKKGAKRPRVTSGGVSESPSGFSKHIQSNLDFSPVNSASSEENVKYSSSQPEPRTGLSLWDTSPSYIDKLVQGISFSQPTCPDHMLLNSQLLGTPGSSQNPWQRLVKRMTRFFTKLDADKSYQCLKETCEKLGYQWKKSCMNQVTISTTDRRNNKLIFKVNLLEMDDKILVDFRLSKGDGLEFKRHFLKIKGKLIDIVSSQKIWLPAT
# [3] = target: Casein kinase 2 (Homo sapiens) (UniProt P67870+P68400+P19784+Q8NEV1); assay: Inhibition of CK2 (unknown origin) at 1 uM relative to control; assay type: protein assay; method in brief: as §1
# [4] = target: Fibroblast growth factor receptor 1 (Homo sapiens) (UniProt P11362); assay: Inhibition of FGFR1 (unknown origin) at 1 uM relative to control; method in brief: as §1
# [5] = target: Homeodomain-interacting protein kinase 2 (Homo sapiens) (UniProt Q9H2X6); assay: Inhibition of HIPK2 (unknown origin) at 1 uM relative to control; method in brief: as §1
# [6] = target: Mitogen-activated protein kinase 9 (Homo sapiens) (UniProt P45984); assay: Inhibition of JNK2 (unknown origin) at 1 uM relative to control; method in brief: as §1
# [7] = target: MAP/microtubule affinity-regulating kinase 3 (Homo sapiens) (UniProt P27448); assay: Inhibition of MARK3 (unknown origin) at 1 uM relative to control
# Method in brief: (§2)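 Single-concentration screen of each compound against a 59-protein-kinase panel, run at 10 µM or 1 µM. Activity relative to control is shown as a heat map across the panel.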
# [8] = target: MAP kinase-interacting serine/threonine-protein kinase 1 (Homo sapiens) (UniProt Q9BUB5); assay: Inhibition of MNK1 (unknown origin) at 1 uM relative to control; method in brief: as §2
# [9] = target: T2, Serine/threonine-protein kinase 3 (Homo sapiens) (UniProt Q13188); assay: Inhibition of MST2 (unknown origin) at 1 uM relative to control; method in brief: as §2
# T2 sequence (whole entry): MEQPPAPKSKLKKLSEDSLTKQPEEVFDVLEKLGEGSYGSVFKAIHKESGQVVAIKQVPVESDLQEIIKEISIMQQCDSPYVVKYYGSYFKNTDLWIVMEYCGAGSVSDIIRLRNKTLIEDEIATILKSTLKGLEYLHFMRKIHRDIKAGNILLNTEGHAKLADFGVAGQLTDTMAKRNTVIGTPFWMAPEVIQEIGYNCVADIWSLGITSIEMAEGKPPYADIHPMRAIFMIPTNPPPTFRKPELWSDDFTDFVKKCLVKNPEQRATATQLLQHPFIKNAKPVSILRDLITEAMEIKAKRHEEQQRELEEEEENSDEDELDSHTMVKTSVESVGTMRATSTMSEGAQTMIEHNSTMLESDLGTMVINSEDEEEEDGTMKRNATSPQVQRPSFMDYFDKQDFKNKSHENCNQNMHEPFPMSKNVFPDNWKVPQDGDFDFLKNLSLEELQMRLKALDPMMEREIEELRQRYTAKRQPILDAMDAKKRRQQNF
# [10] = target: Serine/threonine-protein kinase 26 (Homo sapiens) (UniProt Q9P289); assay: Inhibition of MST4 (unknown origin) at 1 uM relative to control; method in brief: as §2
# [11] = target: T3, Protein kinase C zeta type (Homo sapiens) (UniProt Q05513); assay: Inhibition of PKCz (unknown origin) at 1 uM relative to control; method in brief: as §2
# T3 sequence (whole entry): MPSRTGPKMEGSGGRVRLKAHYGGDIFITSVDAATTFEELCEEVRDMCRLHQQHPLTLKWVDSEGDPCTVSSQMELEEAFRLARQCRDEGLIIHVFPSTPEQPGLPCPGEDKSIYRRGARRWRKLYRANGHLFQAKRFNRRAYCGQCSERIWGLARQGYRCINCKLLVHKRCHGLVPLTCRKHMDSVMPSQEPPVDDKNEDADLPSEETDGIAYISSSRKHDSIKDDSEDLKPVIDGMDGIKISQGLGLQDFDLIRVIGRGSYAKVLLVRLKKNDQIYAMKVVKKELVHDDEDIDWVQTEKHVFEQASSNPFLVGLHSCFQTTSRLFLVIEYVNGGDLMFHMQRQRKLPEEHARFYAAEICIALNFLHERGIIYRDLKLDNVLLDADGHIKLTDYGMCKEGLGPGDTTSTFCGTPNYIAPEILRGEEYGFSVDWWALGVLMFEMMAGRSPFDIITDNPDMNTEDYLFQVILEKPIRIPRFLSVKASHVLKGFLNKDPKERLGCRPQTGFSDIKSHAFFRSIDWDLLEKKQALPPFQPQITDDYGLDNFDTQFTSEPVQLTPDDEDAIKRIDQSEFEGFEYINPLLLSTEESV
# [12] = target: Tyrosine-protein kinase SYK (Homo sapiens) (UniProt P43405); assay: Inhibition of SYK (unknown origin) at 1 uM relative to control
# Method in brief: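 Single-concentration screen across a panel of 59 protein kinases, with each compound tested at one fixed concentration. The read-out is residual kinase activity relative to control. Panel results are also condensed into a rescaled geometric mean (RGM) selectivity score.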
# Chain of Mitogen-activated protein kinase 9 (Homo sapiens) (P45984 whole entry, looked up): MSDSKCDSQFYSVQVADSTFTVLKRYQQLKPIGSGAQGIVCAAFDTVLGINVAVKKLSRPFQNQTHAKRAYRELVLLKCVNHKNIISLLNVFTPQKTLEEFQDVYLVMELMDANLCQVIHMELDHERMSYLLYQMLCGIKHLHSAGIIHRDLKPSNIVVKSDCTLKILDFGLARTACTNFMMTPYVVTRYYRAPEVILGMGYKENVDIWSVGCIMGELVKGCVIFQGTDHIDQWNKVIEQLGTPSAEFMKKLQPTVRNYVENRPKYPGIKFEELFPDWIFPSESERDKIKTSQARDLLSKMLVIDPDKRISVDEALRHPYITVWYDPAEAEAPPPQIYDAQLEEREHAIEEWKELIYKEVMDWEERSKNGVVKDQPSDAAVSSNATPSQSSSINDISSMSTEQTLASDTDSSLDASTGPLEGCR
# Chain of Serine/threonine-protein kinase 26 (Homo sapiens) (Q9P289 2-416 limits assumed): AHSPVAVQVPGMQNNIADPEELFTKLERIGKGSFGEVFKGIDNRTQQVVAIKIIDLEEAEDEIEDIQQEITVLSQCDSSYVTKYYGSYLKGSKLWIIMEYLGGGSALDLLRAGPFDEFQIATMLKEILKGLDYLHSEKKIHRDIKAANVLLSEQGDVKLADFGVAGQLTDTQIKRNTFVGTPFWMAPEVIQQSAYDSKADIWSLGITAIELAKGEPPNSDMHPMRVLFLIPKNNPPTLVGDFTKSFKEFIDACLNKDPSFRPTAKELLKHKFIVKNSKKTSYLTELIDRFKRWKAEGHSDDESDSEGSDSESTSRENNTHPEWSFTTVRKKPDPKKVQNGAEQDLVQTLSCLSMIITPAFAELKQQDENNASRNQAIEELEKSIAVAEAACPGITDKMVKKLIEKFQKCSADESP
# Chain of MAP/microtubule affinity-regulating kinase 3 (Homo sapiens) (P27448 whole entry, looked up): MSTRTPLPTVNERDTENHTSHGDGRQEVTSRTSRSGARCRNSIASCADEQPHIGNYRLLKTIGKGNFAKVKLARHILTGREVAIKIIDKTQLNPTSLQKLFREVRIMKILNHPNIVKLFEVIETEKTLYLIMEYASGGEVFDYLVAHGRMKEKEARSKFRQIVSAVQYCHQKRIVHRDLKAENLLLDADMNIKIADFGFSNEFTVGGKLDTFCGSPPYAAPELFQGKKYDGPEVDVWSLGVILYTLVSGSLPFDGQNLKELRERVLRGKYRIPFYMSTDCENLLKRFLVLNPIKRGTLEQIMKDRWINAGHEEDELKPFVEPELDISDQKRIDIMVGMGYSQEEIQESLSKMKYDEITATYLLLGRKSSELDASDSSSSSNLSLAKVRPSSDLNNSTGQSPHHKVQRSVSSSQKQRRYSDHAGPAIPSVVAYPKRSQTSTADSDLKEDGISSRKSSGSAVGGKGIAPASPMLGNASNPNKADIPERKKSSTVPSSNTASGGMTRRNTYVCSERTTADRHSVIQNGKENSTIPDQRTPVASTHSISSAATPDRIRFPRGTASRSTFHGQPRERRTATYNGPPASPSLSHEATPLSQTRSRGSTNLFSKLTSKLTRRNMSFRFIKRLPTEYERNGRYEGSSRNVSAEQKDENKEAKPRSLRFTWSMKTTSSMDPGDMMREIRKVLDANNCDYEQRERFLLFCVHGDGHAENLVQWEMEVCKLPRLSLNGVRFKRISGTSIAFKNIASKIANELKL
# Chain of Homeodomain-interacting protein kinase 2 (Homo sapiens) (Q9H2X6 whole entry, looked up): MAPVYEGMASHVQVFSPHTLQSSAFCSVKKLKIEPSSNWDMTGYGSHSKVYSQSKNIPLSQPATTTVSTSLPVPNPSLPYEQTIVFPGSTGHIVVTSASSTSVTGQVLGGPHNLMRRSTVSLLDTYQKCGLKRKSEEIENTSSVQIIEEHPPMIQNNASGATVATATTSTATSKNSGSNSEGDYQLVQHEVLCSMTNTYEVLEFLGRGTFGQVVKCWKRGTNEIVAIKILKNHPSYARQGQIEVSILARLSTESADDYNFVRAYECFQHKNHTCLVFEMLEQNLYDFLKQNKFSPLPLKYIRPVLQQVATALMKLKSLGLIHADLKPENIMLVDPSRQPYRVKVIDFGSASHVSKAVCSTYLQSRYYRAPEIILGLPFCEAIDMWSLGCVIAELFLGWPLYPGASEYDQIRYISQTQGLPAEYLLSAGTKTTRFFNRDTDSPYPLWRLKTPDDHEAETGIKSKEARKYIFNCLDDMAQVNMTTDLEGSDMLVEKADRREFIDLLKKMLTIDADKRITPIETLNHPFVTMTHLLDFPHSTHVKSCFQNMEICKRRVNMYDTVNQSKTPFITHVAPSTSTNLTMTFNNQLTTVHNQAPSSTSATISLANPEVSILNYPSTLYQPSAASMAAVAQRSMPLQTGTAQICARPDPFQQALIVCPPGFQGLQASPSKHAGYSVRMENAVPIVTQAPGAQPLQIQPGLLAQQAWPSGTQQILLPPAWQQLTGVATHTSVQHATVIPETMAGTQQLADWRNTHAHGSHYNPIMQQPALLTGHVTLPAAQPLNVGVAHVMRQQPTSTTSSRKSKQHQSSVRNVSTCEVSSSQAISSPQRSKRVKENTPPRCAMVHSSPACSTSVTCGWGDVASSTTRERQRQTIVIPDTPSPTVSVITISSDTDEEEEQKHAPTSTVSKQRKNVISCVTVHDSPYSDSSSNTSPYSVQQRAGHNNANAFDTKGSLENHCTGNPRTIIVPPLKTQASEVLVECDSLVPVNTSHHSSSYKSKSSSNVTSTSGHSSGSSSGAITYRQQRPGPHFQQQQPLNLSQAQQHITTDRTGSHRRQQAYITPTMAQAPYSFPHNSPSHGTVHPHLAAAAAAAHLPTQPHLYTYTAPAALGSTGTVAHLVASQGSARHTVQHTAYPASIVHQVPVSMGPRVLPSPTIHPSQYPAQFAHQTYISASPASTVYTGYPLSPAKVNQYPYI
# Chain of MAP kinase-interacting serine/threonine-protein kinase 1 (Homo sapiens) (Q9BUB5 whole entry, looked up): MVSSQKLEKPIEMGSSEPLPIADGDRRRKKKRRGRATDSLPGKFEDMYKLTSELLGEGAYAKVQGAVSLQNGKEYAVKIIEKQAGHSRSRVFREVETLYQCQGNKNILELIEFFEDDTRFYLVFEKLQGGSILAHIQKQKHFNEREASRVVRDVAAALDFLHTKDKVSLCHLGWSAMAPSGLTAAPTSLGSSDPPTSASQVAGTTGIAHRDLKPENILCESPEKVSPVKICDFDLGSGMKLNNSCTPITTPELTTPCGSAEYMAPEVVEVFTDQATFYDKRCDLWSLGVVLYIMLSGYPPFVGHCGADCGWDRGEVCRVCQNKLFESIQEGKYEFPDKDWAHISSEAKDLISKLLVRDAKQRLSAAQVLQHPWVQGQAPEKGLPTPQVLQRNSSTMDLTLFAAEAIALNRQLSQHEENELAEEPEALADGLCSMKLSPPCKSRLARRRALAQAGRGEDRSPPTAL
# Chain of Fibroblast growth factor receptor 1 (Homo sapiens) (P11362 22-822 limits assumed): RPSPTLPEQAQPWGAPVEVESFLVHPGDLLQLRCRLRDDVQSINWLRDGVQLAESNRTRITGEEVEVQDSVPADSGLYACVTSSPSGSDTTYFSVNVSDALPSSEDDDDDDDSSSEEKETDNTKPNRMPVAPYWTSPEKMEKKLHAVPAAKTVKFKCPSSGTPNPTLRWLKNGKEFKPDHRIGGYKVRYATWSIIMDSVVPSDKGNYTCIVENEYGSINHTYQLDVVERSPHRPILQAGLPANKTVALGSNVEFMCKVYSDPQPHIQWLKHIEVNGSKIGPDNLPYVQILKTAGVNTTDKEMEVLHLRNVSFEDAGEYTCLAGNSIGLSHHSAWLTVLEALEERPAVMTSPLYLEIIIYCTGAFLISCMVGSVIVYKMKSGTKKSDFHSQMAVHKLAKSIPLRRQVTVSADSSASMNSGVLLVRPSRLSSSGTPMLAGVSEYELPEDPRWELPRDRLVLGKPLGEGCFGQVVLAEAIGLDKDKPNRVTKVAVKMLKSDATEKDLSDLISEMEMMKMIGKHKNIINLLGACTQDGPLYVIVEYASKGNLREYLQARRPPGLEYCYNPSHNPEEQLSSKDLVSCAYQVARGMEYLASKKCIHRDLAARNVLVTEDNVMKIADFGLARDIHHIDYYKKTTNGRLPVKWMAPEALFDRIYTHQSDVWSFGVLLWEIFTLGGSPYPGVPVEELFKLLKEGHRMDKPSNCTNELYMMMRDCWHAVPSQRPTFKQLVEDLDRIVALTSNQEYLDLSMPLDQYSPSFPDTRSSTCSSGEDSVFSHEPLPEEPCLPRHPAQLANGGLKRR
SMILES,inhibition [1],inhibition [2],inhibition [3],inhibition [4],inhibition [5],inhibition [6],inhibition [7],inhibition [8],inhibition [9],inhibition [10],inhibition [11],inhibition [12]
CC(C)n1cc(-c2n[nH]c3ccnc(OC4CCOCC4)c23)cn1,19%,5%,20%,56%,9%,29%,18%,0%,40%,47%,14%,0%
c1cc(-c2n[nH]c3ccnc(OC4CCOCC4)c23)cc(N2CCOCC2)n1,0%,0%,3%,4%,6%,43%,0%,2%,7%,3%,1%,0%
